Bioassay records from PubChem.
HCV core dimer – inhibitors of HCV core protein dimerization, primary screen, biochemical, TR-FRET, high-throughput; TR-FRET GST/Flag-core106 dimerization, 1536-well; inhibition, % at 5 µM; 0.33% of 300,000 active; AID 1899, 2009;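 active = inhibition above the mean of all tested compounds plus 3 SD, set per screening campaign, cut at about 45% in these data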
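Material: Tagged HCV core106 pair (GST and Flag) | Amount: GST-core106 13.5 nM, Flag-core106 17 nM | Medium: KF-containing HEPES buffer, pH 7.45, DTT, CHAPS, BSA | Reagent: Eu donor and XL665 acceptor anti-tag antibodies | Schedule: 4 h at 22.5 °C | Technique: Time-resolved FRET, ex 340 nm, em 617 and 671 nm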
PP1 counter – PP1-alpha phosphatase inhibitors, primary screen, counter-screen for PP5 inhibitor project, biochemical, fluorescence, OMFP substrate, single point; inhibition, % at 6.7 µM; purified PP1alpha; 0.9% of 320,000 active; Serine/threonine-protein phosphatase PP1-alpha catalytic subunit (Homo sapiens), P62136;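 active = inhibition above the mean inhibition of all tested compounds plus 3 SD, computed separately for each screening campaign, cut at about 15% in these data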
Target sequence (P62136 whole entry, looked up): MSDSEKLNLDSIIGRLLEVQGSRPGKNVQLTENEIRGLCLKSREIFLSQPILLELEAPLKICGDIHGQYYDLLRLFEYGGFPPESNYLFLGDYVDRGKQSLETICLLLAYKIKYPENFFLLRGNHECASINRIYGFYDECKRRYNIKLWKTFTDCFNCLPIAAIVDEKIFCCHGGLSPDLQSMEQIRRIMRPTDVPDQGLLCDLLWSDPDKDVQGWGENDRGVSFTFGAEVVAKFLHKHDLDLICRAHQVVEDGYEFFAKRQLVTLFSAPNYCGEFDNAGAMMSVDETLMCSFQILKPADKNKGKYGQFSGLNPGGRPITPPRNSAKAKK
EBNA-1 inh – EBNA-1 DNA-binding inhibitors, primary screen, biochemical, fluorescence polarization. inhibition, % at 14.8 µM. AID 1950, 2009. 0.34% of 300,000 active; in the data active = inhibition above about 28%
NS3 helicase inh – inhibitors of HCV NS3 helicase, primary screen, biochemical, Cy5 molecular beacon fluorescence; NS3 helicase DNA unwinding; inhibition, % at 10.9 µM; Hepatitis C virus NS3 helicase; AID 1800, 2009; 0.56% of 290,000 active;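 active = inhibition above the mean of all tested compounds plus 3 SD, set per campaign, cut at about 35% in these data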;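 also: 0% = DMSO wells and 100% = thioflavine S control wells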
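System: HCV NS3 helicase fragment; control set: DMSO and thioflavine S; technique: Cy5 fluorescence at 0 and 60 min, beacon hairpin quenching; reagent: beacon DNA duplex substrate plus ATP; replicates: singlicate; schedule: 1 h reaction at 25 °C, ATP-initiated; medium: MOPS buffer pH 6.5 with MgCl2, DTT, Tween20, BSA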
ZTA counter – blocks Epstein-Barr virus ZTA, an EBNA-1 counter-screen; 0.15% of 320,000 active; ZTA-DNA binding, fluorescence polarization; P03206; inhibition, % at 11 µM; in the data active = inhibition above about 33%
Target sequence (P03206 whole entry, looked up): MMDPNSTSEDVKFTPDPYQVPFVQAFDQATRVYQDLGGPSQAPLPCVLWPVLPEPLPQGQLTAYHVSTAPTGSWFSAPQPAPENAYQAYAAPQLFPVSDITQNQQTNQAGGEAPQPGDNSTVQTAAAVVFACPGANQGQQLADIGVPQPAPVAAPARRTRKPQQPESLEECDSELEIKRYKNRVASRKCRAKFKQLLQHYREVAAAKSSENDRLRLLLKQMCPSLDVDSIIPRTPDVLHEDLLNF
EBNA-1 confirm – EBNA-1 DNA-binding inhibitors, retest, confirmation, biochemical, fluorescence polarization, triplicate; Recombinant EBNA-1 DBD, Cy5-DNA fluorescence polarization; 35% of 830 active; shares compounds with EBNA-1 inh; inhibition, % at 14.8 µM;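 active = mean inhibition across replicates above a set limit taken from the earlier primary screen, cut at about 28% in these data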;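 also: plate controls were EBNA-1 protein with DMSO for no effect and wells lacking EBNA-1 for full effect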
ZTA counter trip – EBV Zta DNA binding inhibitors, counter-screen for EBNA-1 inhibitor project, biochemical, fluorescence polarization, triplicate. inhibition, % at 11.1 µM. shares compounds with EBNA-1 inh. 830 tested, under 10 active. Zta-ZRE DNA binding, Cy5 fluorescence polarization;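 active = mean inhibition over triplicates above a set limit taken from the primary EBNA-1 screen, cut at about 37% in these data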;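 also: purified full length Zta protein with Cy5 labeled ZRE DNA probe; 0% = Zta with DMSO and 100% = wells lacking Zta protein; inhibitors lower polarization by freeing the labeled DNA probe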
The depositor's hits bear a star. Shown are actives, neighbours in structure and some others; about 1.9% of the full set was active somewhere.

Results for COc1cnc(-c2ccccn2)nc1NC(C)C ?
HCV core dimer: -2; PP1 counter: 4; EBNA-1 inh: 6; NS3 helicase inh: -3; ZTA counter: -13

Results for COc1ccc(N2CCN(S(=O)(=O)c3cc4c(cc3C)NC(=O)CO4)CC2)cc1 ?
HCV core dimer: -46; PP1 counter: 0; EBNA-1 inh: 33*; NS3 helicase inh: 0; ZTA counter: 15; EBNA-1 confirm: 18; ZTA counter trip: 1

Results for Cc1ccc(-c2nc3ccccc3o2)cc1NC(=S)NC(=O)c1cccs1 ?
HCV core dimer: 13; PP1 counter: 5; EBNA-1 inh: 36*; NS3 helicase inh: -1; ZTA counter: 5; EBNA-1 confirm: 16; ZTA counter trip: 1

How did CCOC(=O)c1ccc(-c2csc(NC(=O)CN3CCC(C)CC3)n2)cc1 do in these assays?
HCV core dimer: -3; PP1 counter: 0; EBNA-1 inh: 43*; NS3 helicase inh: -43; ZTA counter: -12; EBNA-1 confirm: 70*; ZTA counter trip: -1

How did O=C1N=C(N2CCN(c3ccccc3)CC2)S/C1=C\c1cn[nH]c1-c1ccccc1 do in these assays?
HCV core dimer: 10; PP1 counter: 2; EBNA-1 inh: 138*; NS3 helicase inh: 6; ZTA counter: 2; EBNA-1 confirm: 34*; ZTA counter trip: 3

Results for Cc1cccc(N2CCN(C3=NC(=O)/C(=C\c4cn[nH]c4-c4ccccc4)S3)CC2)c1 ?
HCV core dimer: 20; PP1 counter: 3; EBNA-1 inh: 67*; NS3 helicase inh: 16; ZTA counter: -10; EBNA-1 confirm: 29*; ZTA counter trip: 12

Results for O=C(Nc1nnc(CC(c2ccccc2)c2ccccc2)s1)c1ccco1 ?
HCV core dimer: 4; PP1 counter: -4; EBNA-1 inh: 37*; NS3 helicase inh: -3; ZTA counter: -13; EBNA-1 confirm: 18; ZTA counter trip: 5

How did O=C(COc1ccccc1)Nc1ccc(S(=O)(=O)N2CCCCCC2)cc1 do in these assays?
HCV core dimer: 4; PP1 counter: 0; EBNA-1 inh: -2; NS3 helicase inh: 8; ZTA counter: 7

Results for CC(=O)c1cccc(NC(=O)c2cc(-c3ccco3)nc3ccccc23)c1 ?
HCV core dimer: 40; PP1 counter: 2; EBNA-1 inh: -5; NS3 helicase inh: 7; ZTA counter: 4

How did O=S(=O)(O)c1cc2oc(-c3ccccc3)nc2c2ccccc12 do in these assays?
HCV core dimer: 11; PP1 counter: -1; EBNA-1 inh: 10; ZTA counter: 9

What do the screens show for `N#Cc1ccccc1OCC(=O)Nc1c(C(=O)C2CC2)oc2ccccc12`?
HCV core dimer: -43; PP1 counter: 1; EBNA-1 inh: 30*; NS3 helicase inh: -7; ZTA counter: 19; EBNA-1 confirm: 92*; ZTA counter trip: 5

How did O=C(CCC(=O)NNC(=O)COc1ccccc1)NCc1ccccc1 do in these assays?
HCV core dimer: -1; PP1 counter: -4; EBNA-1 inh: -6; NS3 helicase inh: 1; ZTA counter: -7

What do the screens show for `CCCCCNC(=O)C1CCC(Cn2c(=S)[nH]c3ccccc3c2=O)CC1` (stereo not given)?
HCV core dimer: 12; PP1 counter: -3; EBNA-1 inh: 44*; NS3 helicase inh: 2; ZTA counter: -3; EBNA-1 confirm: 21; ZTA counter trip: 3

How did COc1ccc([C@H]2CC(=O)C=C(c3ccc(Cl)c(F)c3)C2)cc1 do in these assays?
PP1 counter: 2; ZTA counter: -7

How did COc1cc(C(=O)NNC(=O)c2cc(S(=O)(=O)N(C)C)ccc2N2CCCC2)cc(OC)c1OC do in these assays?
PP1 counter: 1; ZTA counter: -2

What do the screens show for `O=C(N/N=C/c1cccs1)c1cccc(S(=O)(=O)Nc2ccc(Cl)cc2)c1`?
HCV core dimer: -2; PP1 counter: 0; EBNA-1 inh: 5; NS3 helicase inh: 5; ZTA counter: -9

What do the screens show for `Cc1ccc(S(=O)(=O)N2CCN(C(=S)NCCc3ccccc3)CC2)cc1`?
HCV core dimer: 2; PP1 counter: -1; EBNA-1 inh: 65*; NS3 helicase inh: -4; ZTA counter: -3; EBNA-1 confirm: 11; ZTA counter trip: -2

How did Cc1ccc(OCC(=O)NC(=S)Nc2cccc(NC(=O)c3ccccc3)c2)cc1 do in these assays?
HCV core dimer: 12; PP1 counter: -4; EBNA-1 inh: 29*; NS3 helicase inh: 2; ZTA counter: 14; EBNA-1 confirm: 17; ZTA counter trip: -6

What do the screens show for `O=C(Nc1nnc(-c2cccs2)o1)c1cccc(F)c1`?
HCV core dimer: -2; PP1 counter: 1; EBNA-1 inh: 1; NS3 helicase inh: 3; ZTA counter: 4

Results for Cc1ccccc1OCc1nnc(SCC(=O)Nc2ccc3nc(SCC(=O)Nc4ccccc4)sc3c2)n1C ?
HCV core dimer: 17; PP1 counter: 17*; EBNA-1 inh: 44*; NS3 helicase inh: -2; ZTA counter: -16; EBNA-1 confirm: 43*; ZTA counter trip: 12

What do the screens show for `COc1ccc(/C=C2\SC(=O)N(CC(=O)NC3C=CS(=O)(=O)C3)C2=O)cc1` (stereo not given)?
HCV core dimer: -1; PP1 counter: -4; EBNA-1 inh: 7; NS3 helicase inh: -11; ZTA counter: 10

What do the screens show for `Cc1ccc(C(C)C)c(OCc2ccc(C(=O)N/N=C/c3ccc(C(=O)O)cc3)cc2)c1`?
HCV core dimer: 21; PP1 counter: 3; EBNA-1 inh: -3; NS3 helicase inh: 13; ZTA counter: 4

What do the screens show for `CCOC(=O)c1[nH]c2ccccc2c1NC(=O)c1ccc2c(c1)OCO2`?
HCV core dimer: 2; PP1 counter: -4; EBNA-1 inh: 32*; NS3 helicase inh: 3; ZTA counter: 3; EBNA-1 confirm: 19; ZTA counter trip: -10

What do the screens show for `O=C(N/N=C/c1ccc(OC(F)F)cc1)c1ccc(CSc2nc3ccccc3[nH]2)cc1`?
HCV core dimer: 3; PP1 counter: -1; EBNA-1 inh: -11; NS3 helicase inh: 6; ZTA counter: -6

How did CCOc1ccc(/C=N/NC(=O)c2ccc(CSc3nc4ccccc4[nH]3)cc2)cc1 do in these assays?
HCV core dimer: 8; PP1 counter: 2; EBNA-1 inh: 33*; NS3 helicase inh: 4; ZTA counter: 7; EBNA-1 confirm: 39*; ZTA counter trip: 12
